Active and inactive are the calls of the source. No cut-off for these calls is given here.
Key:
[1] = target: T1, C-X-C chemokine receptor type 4 (Homo sapiens, UniProt P61073); test: Displacement of [125I]-CXCL12 from human CXCR4 receptor expressed in HEK293T cell membranes at 100 uM after 2 hrs by scintillation counting analysis relative to IT1t
Outline: (§1)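 Membranes (5 µg/well) from HEK293T transiently transfected with hCXCR4, incubated 2 h at 25 °C with 50 pM ¹²⁵I-CXCL12 in HEPES pH 7.4 buffer with CaCl₂, MgCl₂, NaCl, 1% BSA. Filtration through PEI-soaked GF/C, then scintillation counting. Non-specific binding defined by 10⁻⁵ M IT1t; three-parameter fit for pIC₅₀. Single-point displacement at 100 μM vs IT1t (100%). N = 3, triplicate.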

[2] = target: T1, C-X-C chemokine receptor type 4; test: Displacement of [125I]-CXCL12 from human CXCR4 receptor expressed in HEK293T cell membranes after 2 hrs by scintillation counting analysis; outline: as §1
[3] = target: T1, C-X-C chemokine receptor type 4; test: Antagonist activity at human DEF3-RLuc fused CXCR4 receptor expressed in HEK293T cells co-expressing DEF3-Beta-arrestin-2-mVenus assessed as inhibition of CXCL12-induced beta-arrestin2 recruitment at 100 uM preincubated for 60 mins followed by CXCL12 addition measured after 20 mins by BRET assay relative to IT1t; assay type: cell-based
Outline: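 HEK293T cells transiently co-transfected (PEI) with hCXCR4-RLuc and β-arrestin-2-mVenus, assayed two days later in HBSS. Compound given 60 min before 10 nM CXCL12 with 5 µM coelenterazine-h; RLuc (480 nm) and 540 nm read after 20 min. BRET ratio expressed as fold over vehicle. Single-concentration inhibition at 100 μM, IT1t as 100%. N = 3, triplicate.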

[4] = target: T1, C-X-C chemokine receptor type 4; test: Displacement of CXCL12-red from human NLuc-tagged CXCR4 receptor expressed in HEK293T cell membranes after 2 hrs by NanoBRET assay
Outline: (§2)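 Membranes (10 µg/well) from HEK293G cells stably expressing sig-NLuc–CXCR4 (G418-selected), in HBSS pH 7.4. CXCL12-red (50 nM) and competitor added together, 2 h at 37 °C; 10 µM furimazine, emissions at 460 and >610 nm read 5 min later, BRET ratio >610/460. Normalized to buffer (0%) and IT1t (100%); N = 3, triplicate.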

[5] = target: T1, C-X-C chemokine receptor type 4; test: Non-competitive antagonist activity at human CXCR4 receptor expressed in HEK293T cells co-expressing galphai1 assessed as inhibition of CXCL12-induced receptor activation up to 100 uM preincubated for 30 mins followed by CXCL12 addition and measured after 20 mins by FRET assay; assay type: cell-based
Outline: (§3)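 HEK293T transfected (Effectene) with CXCR4 and a Gαi1 FRET sensor, seeded on poly-D-lysine, read 24 h later at 37 °C in HEPES buffer pH 7.3. Antagonist at 0.1, 1, 10 or 100 µM (final, from DMSO) for 30 min, 5 min pre-read, then increasing CXCL12, FRET read 20 min (ex 420, em 485/540 nm). CXCL12 curves built per antagonist level; 3–5 repeats.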

[6] = target: T1, C-X-C chemokine receptor type 4; test: Antagonist activity at human DEF3-fused CXCR4 receptor expressed in HEK293T cells co-expressing DAN1-HA-Galphaq/i5 assessed as inhibition of CXCL12-induced IP3 accumulation after 90 mins in presence of [3H]-myo-inositol by scintillation counting analysis; assay type: functional, cell-based
Outline: (§4)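 HEK293T co-transfected (PEI) with CXCR4 and HA-Gαq/i5, moved next day to poly-L-lysine wells and labelled overnight with 1 µCi/mL [³H]-myo-inositol in inositol-free DMEM. Antagonist dilutions with 10 nM CXCL12, 10 mM LiCl, 0.05% BSA in HEPES saline pH 7.4, 1.5 h at 37 °C. InsP isolated on […] columns, then scintillation counted. Single-point at 100 μM vs IT1t; N ≥ 3, triplicate.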

[7] = target: T1, C-X-C chemokine receptor type 4; test: Displacement of CXCL12-red from human NLuc-tagged CXCR4 receptor expressed in HEK293T cell membranes at 100 uM after 2 hrs by NanoBRET assay relative to IT1t; outline: as §2
[8] = target: T1, C-X-C chemokine receptor type 4; test: Antagonist activity at human DEF3-RLuc fused CXCR4 receptor expressed in HEK293T cells co-expressing DEF3-Beta-arrestin-2-mVenus assessed as inhibition of CXCL12-induced beta-arrestin2 recruitment preincubated for 60 mins followed by CXCL12 addition measured after 20 mins by BRET assay; assay type: cell-based
[9] = target: T1, C-X-C chemokine receptor type 4; test: Antagonist activity at human DEF3-fused CXCR4 receptor expressed in HEK293T cells co-expressing DAN1-HA-Galphaq/i5 assessed as inhibition of CXCL12-induced IP3 accumulation at 100 uM after 90 mins in presence of [3H]-myo-inositol by scintillation counting analysis relative to IT1t; assay type: functional, cell-based; outline: as §4
[10] = target: T1, C-X-C chemokine receptor type 4; test: Displacement of [125I]-CXCL12 from human CXCR4 receptor expressed in HEK293T cell membranes at 63 uM after 2 hrs by scintillation counting analysis relative to IT1t
Outline: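 hCXCR4 membranes from transiently transfected HEK293T, competing against ¹²⁵I-CXCL12 at 40 pM, 2 h at 25 °C, filtration and scintillation counting. Percentage displacement by ligand at 63 μM relative to IT1t at 63 μM (100%). N = 3, triplicate.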

[11] = target: T1, C-X-C chemokine receptor type 4; test: Competitive antagonist activity at human CXCR4 receptor expressed in HEK293T cells co-expressing galphai1 assessed as inhibition of CXCL12-induced receptor activation up to 100 uM preincubated for 30 mins followed by CXCL12 addition and measured after 20 mins by FRET assay; assay type: cell-based; outline: as §3

T1 sequence (P61073 whole entry): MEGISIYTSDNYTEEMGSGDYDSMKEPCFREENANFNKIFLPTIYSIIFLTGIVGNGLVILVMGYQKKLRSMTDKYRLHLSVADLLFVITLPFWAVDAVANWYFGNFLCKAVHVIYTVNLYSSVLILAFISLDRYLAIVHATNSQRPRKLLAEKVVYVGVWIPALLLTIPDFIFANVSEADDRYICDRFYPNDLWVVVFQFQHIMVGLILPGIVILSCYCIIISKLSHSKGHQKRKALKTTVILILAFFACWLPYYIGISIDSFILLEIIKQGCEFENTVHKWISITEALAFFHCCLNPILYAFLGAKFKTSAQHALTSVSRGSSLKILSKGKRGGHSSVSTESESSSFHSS

Row | Compound | inhibition [1] [%] | IC50 [2] [nM] | further results
1 | NCC1CCN(Cc2ccc(Cl)c(Cl)c2)CC1 | 67 | > 10000 | –
2 | CN(C)CCCNCc1ccc(Cl)c(Cl)c1 | – | > 10000 | inhibition [10]: 70%
3 | Cc1cccc(CNCC2CCN(Cc3cccc(Cl)c3)CC2)c1 | 86 | 2510 | –
4 | Cc1cccc(CNCC2CCN(Cc3ccc(Cl)cc3)CC2)c1 | 86 | 10000 | –
5 | Cc1ccccc1CNCC1CCN(Cc2ccccc2Cl)CC1 | 72 | 251 | –
6 | c1ccc(CNCC2CCN(Cc3ccccc3)CC2)cc1 | 72 | 10000 | –
7 | CCCNCC1CCN(Cc2ccccc2C)CC1 | – | – | inhibition [10]: > 50%
8 | Clc1ccccc1CN1CCC(CNCc2ccc3ccccc3c2)CC1 | 78 | 501 | –
9 | NCC1CCN(Cc2ccccc2Cl)CC1 | – | 10000 | inhibition [10]: 69%
10 | NCCC1CCN(Cc2ccccc2Cl)CC1 | 56 | > 10000 | –
11 | c1cc(CN2CCCNCCNCCCNCC2)ccc1CN1CCCNCCNCCCNCC1 | – | – | inhibition [11]: Active
12 | Oc1ccc(CN2CCC(CNCc3ccccc3)CC2)cc1 | 65 | > 10000 | IC50 [6]: > 31600 nM; IC50 [8]: > 31600 nM
13 | Clc1ccccc1CN1CCC(CNCc2cccnc2)CC1 | 89 | 2000 | –
14 | Clc1ccccc1CN1CCC(CNCC2CCCCC2)CC1 | 77 | 3160 | –
15 | Clc1ccccc1CN1CCC(CNCc2cccc(Cl)c2Cl)CC1 | 13 | 2510 | –
16 | CCC[C@H](C)c1cc(CN(C)C)c(O)cc1CN(C)C | – | – | inhibition [10]: > 50%
17 | Oc1ccc(CNCC2CCN(Cc3ccccc3Cl)CC2)cc1 | 98 | 316 | –
18 | COc1ccc(CNCC2CCN(Cc3ccccc3Cl)CC2)cc1 | 88 | 1260 | –
19 | Clc1cccc(CNCC2CCN(Cc3ccccc3Cl)CC2)c1 | 65 | 316 | –
20 | NCC1CCN(CC2CCCCC2)CC1 | 59 | > 10000 | –
21 | Cc1cccc(CNCC2CCN(Cc3cccc(Cl)c3Cl)CC2)c1 | 74 | 794 | –
22 | Clc1ccc(CNCC2CCN(Cc3ccccc3Cl)CC2)cc1 | 80 | 631 | –

More lines, main results first:

Row | inhibition [1] [%] | IC50 [2] [nM] | Compound | further results
23 | 67 | > 10000 | COc1ccccc1CN1CCC(CN)CC1 | –
24 | 98 | 501 | Clc1ccccc1CN1CCC(CNCc2cccc(-c3ccccc3)c2)CC1 | inhibition [3]: 102%; IC50 [4]: 631 nM; inhibition [5]: Active; IC50 [6]: 1260 nM; inhibition [6]: Dose-dependent effect; inhibition [7]: 98%; IC50 [8]: 2510 nM; inhibition [9]: 94%
25 | 81 | > 10000 | Cc1ccccc1CN1CCC(CN)CC1 | –
26 | 80 | 200 | Clc1ccccc1CNCC1CCN(Cc2ccccc2Cl)CC1 | –
27 | 96 | 1000 | Clc1ccccc1CN1CCC(CNCc2c[nH]cn2)CC1 | –
28 | 81 | 794 | CCc1cccc(CNCC2CCN(Cc3ccccc3OC)CC2)c1 | –
29 | 63 | 158 | Cc1cccc(CNCC2CCN(Cc3ccccc3Cl)CC2)c1 | inhibition [3]: 97%; IC50 [4]: 1000 nM; inhibition [5]: Active; IC50 [6]: 1000 nM; inhibition [6]: Dose-dependent effect; inhibition [7]: 73%; IC50 [8]: 3160 nM; inhibition [9]: 87%
30 | 60 | 251 | Cc1cccc(CNCC2CCN(Cc3c(Cl)cccc3Cl)CC2)c1 | –
31 | 85 | 2510 | COc1ccccc1CN1CCC(CNCc2ccccc2)CC1 | –
32 | 87 | 316 | Clc1ccccc1CN1CCC(CNCc2ccccc2)CC1 | inhibition [3]: 103%; IC50 [4]: 794 nM; IC50 [6]: 2000 nM; inhibition [6]: Dose-dependent effect; inhibition [11]: Active; inhibition [7]: 84%; IC50 [8]: 3980 nM; inhibition [9]: 93%
33 | 62 | 1000 | Cc1ccc(CNCC2CCN(Cc3ccccc3Cl)CC2)cc1 | –
34 | 84 | 794 | COc1ccccc1CN1CCC(CNCc2cccc(C)c2)CC1 | –
35 | 72 | 251 | Clc1ccccc1CN1CCC(CNCc2ccc3c(c2)OCO3)CC1 | –
